The results in this text go back to ChEMBL document CHEMBL2384966, “Probes for narcotic receptor mediated phenomena. 47. Novel C4a- and N-substituted-1,2,3,4,4a,9a-hexahydrobenzofuro[2,3-c]pyridin-6-ols” (Bioorg Med Chem, 2013).

The source made the active and inactive calls. The calls are words filed in the database; no cut-off is given here.

The species entered for assay [1] is Homo sapiens. Put plainly: Selectivity ratio of Ki for human recombinant kappa opioid receptor to Ki for human recombinant delta opioid receptor.
The species entered for assay [2] is Homo sapiens. Nature of the assay: Selectivity ratio of Ki for human recombinant kappa opioid receptor to Ki for human recombinant mu opioid receptor.
The species named for assay [3] is Homo sapiens. Put plainly: Selectivity ratio of Ki for human recombinant mu opioid receptor to Ki for human recombinant delta opioid receptor.
In assay [4] the target is T1, Delta-type opioid receptor (Homo sapiens, UniProt P41143). Put plainly: Antagonist activity at human recombinant delta opioid receptor expressed in mouse/rat NG108-15 cell membranes assessed as inhibition of SNC80-induced [35S]GTPgammaS binding by liquid scintillation counting analysis. The format is functional. (Binding of GTPγS marks nucleotide exchange on a G protein.)
T1 sequence (P41143 whole entry): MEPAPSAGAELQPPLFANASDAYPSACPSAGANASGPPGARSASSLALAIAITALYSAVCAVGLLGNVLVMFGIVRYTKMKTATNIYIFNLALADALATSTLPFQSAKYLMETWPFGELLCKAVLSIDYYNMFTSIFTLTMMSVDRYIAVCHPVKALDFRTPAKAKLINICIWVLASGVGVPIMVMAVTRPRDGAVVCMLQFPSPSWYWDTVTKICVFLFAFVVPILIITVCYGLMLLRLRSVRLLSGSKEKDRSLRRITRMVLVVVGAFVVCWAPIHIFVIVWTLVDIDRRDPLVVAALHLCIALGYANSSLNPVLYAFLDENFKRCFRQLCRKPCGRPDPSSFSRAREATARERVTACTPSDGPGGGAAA

Assay [5] has as its target T1, Delta-type opioid receptor. Nature of the assay: Partial agonist activity at human recombinant delta opioid receptor expressed in mouse/rat NG108-15 cell membranes assessed as stimulation of [35S]GTPgammaS binding after 3 hrs by liquid scintillation counting analysis relative to SNC80. The format is functional. The method, boiled down: (§1)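 DOR function measured in NG108-15 neuroblastoma-glioma membranes. Incubated with drug, GDP and 50 pM final [35S]GTPγS in 50 mM Tris-HCl pH 7.4, 100 mM NaCl, 10 mM MgCl2, 1 mM EDTA, 1 mM DTT, 0.1% BSA, 3 h at 25 °C. Unlabelled GTPγS defined nonspecific binding. Bound label collected on GF/B filters and scintillation counted; ED50 and Emax reported.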

For assay [6], the target named is T2, Kappa-type opioid receptor (Homo sapiens, UniProt P41145). Nature of the assay: Displacement of [3H]U69,593 from human recombinant kappa opioid receptor expressed in CHO cell membranes after 2 hrs by liquid scintillation counting analysis. The format is cell-based.
T2 sequence (P41145 whole entry): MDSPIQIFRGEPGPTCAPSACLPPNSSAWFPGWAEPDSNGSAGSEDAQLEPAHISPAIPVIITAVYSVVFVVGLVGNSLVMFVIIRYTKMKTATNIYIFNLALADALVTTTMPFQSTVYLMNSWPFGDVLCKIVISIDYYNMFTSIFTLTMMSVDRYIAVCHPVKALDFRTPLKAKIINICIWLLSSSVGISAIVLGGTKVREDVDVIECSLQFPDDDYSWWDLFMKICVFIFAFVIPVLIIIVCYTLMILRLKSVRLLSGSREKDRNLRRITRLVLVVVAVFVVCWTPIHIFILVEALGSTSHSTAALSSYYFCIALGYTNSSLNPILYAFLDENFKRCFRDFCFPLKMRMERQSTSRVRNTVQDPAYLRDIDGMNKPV
Assay [7] concerns the target T1, Delta-type opioid receptor. Nature of the assay: Displacement of [3H]DADLE from human recombinant delta opioid receptor expressed in CHO cell membranes after 2 hrs by liquid scintillation counting analysis. The method in brief:
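Human DOR stably expressed in CHO cells; washed membranes (~30 µg protein/tube) incubated with ~2 nM [3H]DADLE and 10 drug concentrations in 50 mM Tris-HCl pH 7.4 with protease inhibitors, 2 h at 25 °C. Levallorphan defined nonspecific binding.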
(In general: In a radioligand displacement assay an active substance lowers the binding of a labelled ligand.)

Assay [8] concerns the target T3, Mu-type opioid receptor (Homo sapiens, UniProt P35372). Put plainly: biochemical. The format is cell-based, CHO.
Assay [9] has as its target T3, Mu-type opioid receptor. Nature of the assay: Binding affinity to mu opioid receptor (unknown origin).
Assay [10] has as its target T1, Delta-type opioid receptor. Put plainly: Partial agonist activity at human recombinant delta opioid receptor expressed in mouse/rat NG108-15 cell membranes assessed as stimulation of [35S]GTPgammaS binding after 3 hrs by liquid scintillation counting analysis. The class given is functional. The method, boiled down: as §1
The target of assay [11] is T1, Delta-type opioid receptor. Put plainly: Binding affinity to delta opioid receptor (unknown origin).
In assay [12] the target is T2, Kappa-type opioid receptor. Nature of the assay: Binding affinity to kappa opioid receptor (unknown origin).

T3 sequence (P35372 whole entry): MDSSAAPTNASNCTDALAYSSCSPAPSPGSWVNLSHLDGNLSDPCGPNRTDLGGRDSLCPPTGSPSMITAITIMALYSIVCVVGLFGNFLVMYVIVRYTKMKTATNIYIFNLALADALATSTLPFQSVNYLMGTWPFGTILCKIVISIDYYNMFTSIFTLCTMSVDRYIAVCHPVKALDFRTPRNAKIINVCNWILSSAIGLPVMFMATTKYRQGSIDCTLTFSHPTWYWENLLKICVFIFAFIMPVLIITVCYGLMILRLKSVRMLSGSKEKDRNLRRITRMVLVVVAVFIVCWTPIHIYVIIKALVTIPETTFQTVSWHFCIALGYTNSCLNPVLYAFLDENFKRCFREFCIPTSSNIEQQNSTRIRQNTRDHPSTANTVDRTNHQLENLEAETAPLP

In the case of `CN1CC[C@@]2(CCc3ccc(F)cc3)c3cc(O)ccc3O[C@H]2C1` (relative stereo), the Ratio Ki in the assay listed under Homo sapiens [1] came out at 22; in the assay listed under Homo sapiens [2], 17; in the assay filed under Homo sapiens [3], 1.3.

In the case of `Oc1ccc2c(c1)[C@]1(CCc3ccccc3)CCN(CCc3ccc(C(F)(F)F)cc3)C[C@@H]1O2` (relative stereo), the Ke in assay [4] came out at 827 nM. Further, the maximal effect (Emax) (usually the size of the effect at its maximum, as opposed to the concentration needed) in assay [5] came to 46%.

Turning to `CN1CC[C@@]2(CCCCCc3ccccc3)c3cc(O)ccc3O[C@H]2C1` (relative stereo), the Ke in assay [4] is > 200 nM. The Ratio Ki in the assay listed under Homo sapiens [1] worked out at 0.95; in the assay listed under Homo sapiens [2] it was 3; in the assay listed under Homo sapiens [3] it was 0.4.

In the case of `CN1CC[C@@]2(Cc3ccccc3)c3cc(O)ccc3O[C@H]2C1` (racemic), the Ki (usually the equilibrium dissociation constant of an inhibitor or competing ligand from its target) in [6] worked out at 2.88 µM; in assay [7], 0.064 µM; at Mu-type opioid receptor [8], 0.06 µM.

Take `Oc1ccc2c(c1)[C@]1(CCc3ccccc3)CCN(CCc3ccccc3C(F)(F)F)C[C@@H]1O2` (relative stereo): the Ratio Ki in the assay listed under Homo sapiens [1] stood at 14; in the assay listed under Homo sapiens [2] it was 11; in the assay listed under Homo sapiens [3] it was 1.3.

Regarding `CCCC[C@@]12CCN(C)C[C@@H]1Oc1ccc(O)cc12` (relative stereo), the figures for the Ratio Ki in the assay listed under Homo sapiens [1], in the assay filed under Homo sapiens [2] and in the assay listed under Homo sapiens [3] were 9, 20 and 0.5, respectively.

In the case of `Oc1ccc2c(c1)[C@]1(CCc3ccccc3)CCN(CCc3ccc(F)cc3)C[C@@H]1O2` (relative stereo), in [4], the Ke came out at 213 nM. Besides, the Emax in [5] was 29%.

In turn, `CC[C@@]12CCN(CCc3ccccc3)C[C@@H]1Oc1ccc(O)cc12` showed an inhibitory constant (Ki) on Mu-type opioid receptor [9] of 0.0009 µM.

For the compound `CN1CC[C@@]2(CCc3ccccc3F)c3cc(O)ccc3O[C@H]2C1` (relative stereo), the Ke in assay [4] is 29 nM.

For `Oc1ccc2c(c1)[C@]1(CCc3ccccc3)CCN(CC3CC3)C[C@@H]1O2` (relative stereo), in [10], the ED50 result is “inactive”.

For `CC[C@@]12CCN(C)C[C@@H]1Oc1ccc(O)cc12` (racemic), the Ratio Ki in the assay listed under Homo sapiens [1] is > 23; in the assay filed under Homo sapiens [2] it was > 263; in the assay filed under Homo sapiens [3], 0.09. The Ki in assay [6] is > 5 µM; in assay [7] it was 0.212 µM; at Mu-type opioid receptor [8] it was 0.019 µM.

With `CN1CC[C@@]2(C)c3cc(O)ccc3O[C@H]2C1` (relative stereo), the Ratio Ki was > 0.4 in the assay filed under Homo sapiens [1], > 10 in the assay filed under Homo sapiens [2] and 0.04 in the assay filed under Homo sapiens [3].

For the compound `Oc1ccc2c(c1)[C@]1(CCc3ccccc3)CCN(CCc3ccccc3)C[C@@H]1O2` (relative stereo), the Ke in assay [4] was determined as 258 nM. In addition, the Emax in assay [5] worked out at 29%.

Turning to `CC[C@@]12CCN(CC3CC3)C[C@@H]1Oc1ccc(O)cc12`, the Ki in [11] was 0.053 µM; in assay [12], 0.034 µM; on Mu-type opioid receptor [9], 0.004 µM.

`Oc1ccc2c(c1)[C@]1(CCc3ccccc3)CCN(CCc3cccc(C(F)(F)F)c3)C[C@@H]1O2` (relative stereo): in [4], the Ke came out at 455 nM.

As to `Oc1ccc2c(c1)[C@]1(CCc3ccccc3)CCN(CCc3ccccc3F)C[C@@H]1O2` (relative stereo), the Ke in [4] was 37 nM. The ED50 result in [10] is “inactive”.

Consider `CN1CC[C@@]2(CCc3ccccc3)c3cc(O)ccc3O[C@H]2C1` (racemic), for which the Ki stood at 3.54 µM in assay [6], 0.551 µM in assay [7] and 0.066 µM on Mu-type opioid receptor [8].
